ChEMBL document CHEMBL2046289, “Novel 2-(2-(benzylthio)-1H-benzo[d]imidazol-1-yl)acetic acids: discovery and hit-to-lead evolution of a selective CRTh2 receptor antagonist chemotype” (Bioorg Med Chem Lett, 2012)
≈ marks a conversion by molar mass, not a printed value.

How the values were obtained:
[1] = biological target: T1, Prostaglandin D2 receptor 2 (Homo sapiens, UniProt Q9Y5Y4); experiment: Displacement of [3H]-PGD2 from human CRTh2 receptor expressed in HEK293 cells; format: cell-based
T1 sequence (Q9Y5Y4 whole entry): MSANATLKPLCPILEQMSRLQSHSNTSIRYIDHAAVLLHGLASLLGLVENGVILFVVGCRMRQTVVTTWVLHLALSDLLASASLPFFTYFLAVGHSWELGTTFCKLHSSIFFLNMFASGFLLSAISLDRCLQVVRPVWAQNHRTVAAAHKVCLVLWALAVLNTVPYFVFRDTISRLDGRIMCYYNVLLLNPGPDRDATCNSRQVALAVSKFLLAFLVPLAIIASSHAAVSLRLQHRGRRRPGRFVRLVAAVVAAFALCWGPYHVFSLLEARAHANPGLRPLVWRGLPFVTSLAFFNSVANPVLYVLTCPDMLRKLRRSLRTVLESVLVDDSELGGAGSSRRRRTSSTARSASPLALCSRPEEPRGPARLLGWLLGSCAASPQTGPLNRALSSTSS

[2] = biological target: T1, Prostaglandin D2 receptor 2; experiment: Antagonist activity at human CRTh2 receptor expressed in HEK293 cells assessed as inhibition of PGD2-induced calcium flux by FLIPR assay; format: functional, cell-based
[3] = Intrinsic clearance in rat liver microsomes assessed per mg protein; format: ADME, Microsome; conditions: read-out: CLH
[4] = Metabolic stability of the compound in human plasma assessed as compound remaining after 4 hrs; format: ADME, cell-free; conditions: read-out: Stability
[5] = Solubility of the compound in phosphate buffer at pH 7; format: physicochemical
[6] = biological target: T2, Prostaglandin D2 receptor (Homo sapiens, UniProt Q13258); experiment: Displacement of [3H]-PGD2 from human DP1 receptor expressed in CHO cells; format: cell-based
T2 sequence (Q13258 whole entry): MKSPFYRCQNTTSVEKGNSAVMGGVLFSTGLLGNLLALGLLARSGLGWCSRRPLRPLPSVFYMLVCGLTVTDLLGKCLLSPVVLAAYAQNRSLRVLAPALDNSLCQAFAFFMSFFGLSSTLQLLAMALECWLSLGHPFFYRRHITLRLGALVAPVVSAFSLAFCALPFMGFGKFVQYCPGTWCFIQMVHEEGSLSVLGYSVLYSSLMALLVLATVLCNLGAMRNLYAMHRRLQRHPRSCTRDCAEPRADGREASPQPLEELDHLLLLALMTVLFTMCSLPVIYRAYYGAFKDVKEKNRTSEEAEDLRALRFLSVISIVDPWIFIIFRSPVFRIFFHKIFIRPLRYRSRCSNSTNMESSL

[7] = Intrinsic clearance in rat hepatocytes assessed per 10^6 cells; format: ADME, cell-based, Hepatocyte; conditions: read-out: CLH
[8] = Stability of the compound in simulated intestinal fluid assessed as compound remaining after 4 hrs; format: physicochemical; conditions: read-out: Stability
In short: (§1)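 Compound incubated in simulated gastric fluid for 1 h or simulated intestinal fluid for 4 h; unchanged parent recovered quantified by LC-MS, expressed as % parent remaining.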

Cytochrome P450 3A4 [9] = biological target: T3, Cytochrome P450 3A4 (Homo sapiens, UniProt P08684); experiment: Inhibition of CYP3A4 using testosterone as substrate; format: ADME
T3 sequence (P08684 whole entry): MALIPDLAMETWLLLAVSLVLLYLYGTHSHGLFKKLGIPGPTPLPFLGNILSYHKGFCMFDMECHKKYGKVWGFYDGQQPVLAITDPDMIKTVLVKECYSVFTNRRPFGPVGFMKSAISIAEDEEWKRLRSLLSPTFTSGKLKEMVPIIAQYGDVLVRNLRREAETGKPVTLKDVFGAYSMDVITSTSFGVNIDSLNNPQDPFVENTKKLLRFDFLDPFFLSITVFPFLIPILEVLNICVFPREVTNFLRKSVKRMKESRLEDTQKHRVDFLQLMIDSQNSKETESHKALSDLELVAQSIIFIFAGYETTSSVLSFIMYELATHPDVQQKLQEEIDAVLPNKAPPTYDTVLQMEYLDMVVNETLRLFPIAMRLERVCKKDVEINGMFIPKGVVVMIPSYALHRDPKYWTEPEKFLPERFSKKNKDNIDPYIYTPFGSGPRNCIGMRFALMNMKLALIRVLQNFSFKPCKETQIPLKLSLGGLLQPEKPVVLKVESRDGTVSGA

Cytochrome P450 2C9 = Cytochrome P450 2C9 (Homo sapiens, UniProt P11712); experiment: Inhibition of CYP2C9; format: ADME
Sequence of Cytochrome P450 2C9 (P11712 whole entry): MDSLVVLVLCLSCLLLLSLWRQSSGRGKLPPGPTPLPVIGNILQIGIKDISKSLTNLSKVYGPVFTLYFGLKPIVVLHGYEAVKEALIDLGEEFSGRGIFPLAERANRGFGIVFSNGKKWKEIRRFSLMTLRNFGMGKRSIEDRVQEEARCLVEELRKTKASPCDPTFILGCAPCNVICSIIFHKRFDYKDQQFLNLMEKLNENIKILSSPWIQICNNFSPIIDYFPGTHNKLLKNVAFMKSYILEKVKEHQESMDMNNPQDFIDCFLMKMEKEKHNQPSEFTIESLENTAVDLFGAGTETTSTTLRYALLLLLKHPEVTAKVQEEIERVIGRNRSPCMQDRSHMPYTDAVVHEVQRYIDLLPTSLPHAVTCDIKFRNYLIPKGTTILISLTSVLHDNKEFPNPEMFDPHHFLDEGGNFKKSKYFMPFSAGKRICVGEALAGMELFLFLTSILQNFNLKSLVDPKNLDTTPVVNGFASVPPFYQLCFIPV

[10] = Lipophilicity, log D of the compound at pH 7.4; format: physicochemical; conditions: buffer
Cytochrome P450 2D6 = Cytochrome P450 2D6 (Homo sapiens, UniProt P10635); experiment: Inhibition of CYP2D6; format: ADME
Sequence of Cytochrome P450 2D6 (P10635 whole entry): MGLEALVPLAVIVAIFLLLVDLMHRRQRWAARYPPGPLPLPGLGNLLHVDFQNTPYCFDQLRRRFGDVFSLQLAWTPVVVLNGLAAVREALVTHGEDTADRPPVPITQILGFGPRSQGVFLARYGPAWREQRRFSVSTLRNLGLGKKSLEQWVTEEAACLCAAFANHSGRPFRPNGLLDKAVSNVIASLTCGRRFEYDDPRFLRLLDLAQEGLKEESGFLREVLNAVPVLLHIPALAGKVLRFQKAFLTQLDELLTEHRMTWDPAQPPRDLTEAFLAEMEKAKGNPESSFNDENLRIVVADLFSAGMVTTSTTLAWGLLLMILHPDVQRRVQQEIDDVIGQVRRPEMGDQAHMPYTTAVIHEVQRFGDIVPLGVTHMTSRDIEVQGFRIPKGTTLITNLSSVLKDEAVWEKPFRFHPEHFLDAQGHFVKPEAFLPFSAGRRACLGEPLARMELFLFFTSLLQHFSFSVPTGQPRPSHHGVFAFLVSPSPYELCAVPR

Cytochrome P450 3A4 [11] = biological target: T3, Cytochrome P450 3A4; experiment: Inhibition of CYP3A4 using midazolam as substrate; format: ADME
[12] = biological target: T1, Prostaglandin D2 receptor 2; experiment: Displacement of [3H]-PGD2 from human CRTh2 receptor expressed in HEK293 cells in presence of 0.5% human serum albumin; format: cell-based
[13] = Intrinsic clearance in human liver microsomes assessed per mg protein; format: ADME, Microsome; conditions: read-out: CLH
[14] = Stability of the compound in simulated gastric fluid assessed as compound remaining after 1 hr; format: physicochemical; conditions: read-out: Stability; in short: as §1
[15] = Solubility of the compound in Tris buffer at pH 9; format: physicochemical
[16] = Solubility of the compound in 0.1 M HCl; format: physicochemical; conditions: buffer
[17] = Volume of distribution at steady state in Wistar rat at 1 mg/kg, iv and 10 mg/kg, po; format: ADME, organism-based; conditions: in vivo, read-out: Vdss
In short: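 Male Wistar rats, 3 animals per experiment; intravenous dose 1 mg/kg and oral dose 10 mg/kg, each given as a solution.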

| Compound | IC50 [1] [nM] | further results |
| --- | --- | --- |
| O=C(O)Cn1c(SCCOc2ccc(Cl)cc2)nc2ccccc21 | 1500 | IC50 [2]: 6600 nM |
| O=C(O)Cn1c(SCc2ccccc2)nc2ccccc21 | 388 |  |
| O=C(O)Cn1c(SCCOc2ccccc2)nc2ccccc21 | 590 |  |
| COC(=O)c1cccc(CSc2nc3ccccc3n2CC(=O)O)c1 | 450 |  |
| O=C(O)Cn1c(SCCOc2ccc3ccccc3c2)nc2ccccc21 | 2500 |  |
| O=C(O)Cn1c(SCCOc2cccc3ccccc23)nc2ccccc21 | 2000 |  |
| O=C(O)Cn1c(SCCCOc2ccccc2)nc2ccccc21 | 786 |  |
| O=C(O)Cn1c(SCCCCOc2ccccc2)nc2ccccc21 | 1400 |  |
| O=C(O)Cn1c(SCCCc2ccccc2)nc2ccccc21 | 475 |  |
| O=C(O)Cn1c(SCCCNc2ccccc2)nc2ccccc21 | 2690 |  |
| O=C(O)Cn1c(SCCNc2ccccc2)nc2ccccc21 | 7690 |  |
| CCCCCCSc1nc2ccccc2n1CC(=O)O | 1360 |  |
| CCCCCSc1nc2ccccc2n1CC(=O)O | 1240 |  |
| CCCCSc1nc2ccccc2n1CC(=O)O | 2370 |  |
| CCOC(=O)CCSc1nc2ccccc2n1CC(=O)O | 11400 |  |
| CCOC(=O)CCCSc1nc2ccccc2n1CC(=O)O | 4410 |  |
| CCOC(=O)CCCCSc1nc2ccccc2n1CC(=O)O | 2360 |  |
| CCOC(=O)CCCCCSc1nc2ccccc2n1CC(=O)O | 1010 |  |
| CCNC(=O)CCCCSc1nc2ccccc2n1CC(=O)O | > 10000 |  |
| O=C(O)Cn1c(SCc2ccc(Cl)cc2)nc2ccccc21 | 160 |  |
| O=C(O)Cn1c(SCc2cccc(Cl)c2)nc2ccccc21 | 186 |  |
| O=C(O)Cn1c(SCc2ccccc2Cl)nc2ccccc21 | 370 |  |

| Compound | IC50 [1] [nM] | further results |
| --- | --- | --- |
| COc1ccc(CSc2nc3ccccc3n2CC(=O)O)cc1 | 210 |  |
| COc1cccc(CSc2nc3ccccc3n2CC(=O)O)c1 | 72 |  |
| COc1ccccc1CSc1nc2ccccc2n1CC(=O)O | 1100 |  |
| Cc1ccc(CSc2nc3ccccc3n2CC(=O)O)cc1 | 220 |  |
| Cc1cccc(CSc2nc3ccccc3n2CC(=O)O)c1 | 105 |  |
| Cc1ccccc1CSc1nc2ccccc2n1CC(=O)O | 810 |  |
| O=C(O)Cn1c(SCc2ccc(Br)cc2)nc2ccccc21 | 220 |  |
| O=C(O)Cn1c(SCc2cccc(Br)c2)nc2ccccc21 | 370 |  |
| O=C(O)Cn1c(SCc2ccccc2Br)nc2ccccc21 | 580 |  |
| COC(=O)c1ccc(CSc2nc3ccccc3n2CC(=O)O)cc1 | 10600 |  |
| COC(=O)c1ccccc1CSc1nc2ccccc2n1CC(=O)O | 520 |  |
| O=C(O)Cn1c(SCc2ccc(Cl)c(Cl)c2)nc2ccccc21 | 380 |  |
| O=C(O)Cn1c(SCc2cc(Cl)ccc2Cl)nc2ccccc21 | 470 |  |
| COc1ccc(C)cc1CSc1nc2ccccc2n1CC(=O)O | 1200 |  |
| COc1ccc(Cl)cc1CSc1nc2ccccc2n1CC(=O)O | 740 |  |
| COc1ccc(OC)c(CSc2nc3ccccc3n2CC(=O)O)c1 | 1600 |  |
| COC(=O)c1ccc(OC)c(CSc2nc3ccccc3n2CC(=O)O)c1 | 29 |  |
| COC(=O)c1cccc(CSc2nc3ccccc3n2CC(=O)O)c1Br | 2900 |  |
| COC(=O)c1cc(CSc2nc3ccccc3n2CC(=O)O)ccc1Br | 980 |  |
| COC(=O)c1cc(Br)cc(CSc2nc3ccccc3n2CC(=O)O)c1 | 330 |  |
| COC(=O)c1ccc(Br)c(CSc2nc3ccccc3n2CC(=O)O)c1 | 45 |  |
| COc1ccc(C(=O)OC(C)C)cc1CSc1nc2ccccc2n1CC(=O)O | 150 |  |

| Compound | IC50 [1] [nM] | further results |
| --- | --- | --- |
| CC(=O)c1cccc(CSc2nc3ccccc3n2CC(=O)O)c1 | 230 |  |
| COc1ccc(C(C)=O)cc1CSc1nc2c(F)cccc2n1CC(=O)O | 5 | IC50 [2]: 10 nM |
| COc1ccc(C(C)=O)cc1CSc1nc2ccc(F)cc2n1CC(=O)O | 45 | IC50 [2]: 89 nM |
| COc1ccc(C(C)=O)cc1CSc1nc2cc([N+](=O)[O-])ccc2n1CC(=O)O | 2 | IC50 [2]: 3 nM |
| COc1ccc(C(C)=O)cc1CSc1nc2cc(C(F)(F)F)ccc2n1CC(=O)O | 3 | IC50 [2]: 5 nM |
| COc1ccc(C(C)=O)cc1CSc1nc2cc(S(C)(=O)=O)ccc2n1CC(=O)O | 41 | IC50 [2]: 50 nM |
| COc1ccc(C(C)=O)cc1CSc1nc2cc(C(C)=O)ccc2n1CC(=O)O | 33 | IC50 [2]: 63 nM |
| COc1ccc(C(C)=O)cc1CSc1nc2cc(C=O)ccc2n1CC(=O)O | 4 | IC50 [2]: 9 nM |
| CCOc1ccc(C(C)=O)cc1CSc1nc2cc(F)ccc2n1CC(=O)O | 4 | IC50 [2]: 5 nM |
| CCCOc1ccc(C(C)=O)cc1CSc1nc2cc(F)ccc2n1CC(=O)O | 5 | IC50 [2]: 9 nM |
| CCCCOc1ccc(C(C)=O)cc1CSc1nc2cc(F)ccc2n1CC(=O)O | 9 | IC50 [2]: 12 nM |
| COc1ccc(C(=O)c2ccccc2)cc1CSc1nc2cc(F)ccc2n1CC(=O)O | 1.7 | IC50 [2]: 4 nM |
| CCNC(=O)c1ccc(OC)c(CSc2nc3cc(F)ccc3n2CC(=O)O)c1 | 16 | IC50 [2]: 15 nM |
| COc1ccc(C(=O)NCc2ccccc2)cc1CSc1nc2cc(F)ccc2n1CC(=O)O | 59 | IC50 [2]: 94 nM |
| CCN(CC)C(=O)c1ccc(OC)c(CSc2nc3cc(F)ccc3n2CC(=O)O)c1 | 72 | IC50 [2]: 130 nM |
| CCN(Cc1ccccc1)C(=O)c1ccc(OC)c(CSc2nc3cc(F)ccc3n2CC(=O)O)c1 | 495 | IC50 [2]: 725 nM |
| COc1ccc(C(=O)N2CCOCC2)cc1CSc1nc2cc(F)ccc2n1CC(=O)O | 107 | IC50 [2]: 91 nM |
| COc1ccc(C(=O)N2CCc3ccccc32)cc1CSc1nc2cc(F)ccc2n1CC(=O)O | 3 | microsomal CLint [3]: 91 µL/min/mg; remaining at 4 h [4]: 93%; solubility [5]: 812 µg/mL (≈ 1650 µM); IC50 [6]: > 10000 nM; hepatocyte CLint [7]: 12 µL/min/1e6 cells; remaining at 4 h [8]: 100%; IC50 (Cytochrome P450 3A4 [9]): 13000 nM; IC50 (Cytochrome P450 2C9): 28000 nM; logD [10]: 0.3; IC50 (Cytochrome P450 2D6): > 50000 nM; IC50 (Cytochrome P450 3A4 [11]): 5000 nM; IC50 [12]: 8 nM; microsomal CLint [13]: 2 µL/min/mg; remaining at 1 h [14]: 100%; solubility [15]: 789 µg/mL (≈ 1610 µM); solubility [16]: 158 µg/mL (≈ 321 µM) |
| O=C(O)Cn1c(SCCc2ccccc2)nc2ccccc21 | 881 |  |
| COc1ccc(C(C)O)cc1CSc1nc2ccccc2n1CC(=O)O (racemic) | 2200 |  |
| CC(=O)Oc1ccccc1C(=O)O [ASPIRIN] |  | Vd [17]: 1 L/kg |
| CC(=O)CC(c1ccccc1)c1c(O)c2ccccc2oc1=O (centres undefined) [WARFARIN] |  | Vd [17]: 1 L/kg |
